Assay results from different studies.
Protocols differ between the studies behind these lines.
Target: Myosin light chain kinase (MYLK3, Homo sapiens, UniProt Q32MK0)
One construct used (Q32MK0 1-819): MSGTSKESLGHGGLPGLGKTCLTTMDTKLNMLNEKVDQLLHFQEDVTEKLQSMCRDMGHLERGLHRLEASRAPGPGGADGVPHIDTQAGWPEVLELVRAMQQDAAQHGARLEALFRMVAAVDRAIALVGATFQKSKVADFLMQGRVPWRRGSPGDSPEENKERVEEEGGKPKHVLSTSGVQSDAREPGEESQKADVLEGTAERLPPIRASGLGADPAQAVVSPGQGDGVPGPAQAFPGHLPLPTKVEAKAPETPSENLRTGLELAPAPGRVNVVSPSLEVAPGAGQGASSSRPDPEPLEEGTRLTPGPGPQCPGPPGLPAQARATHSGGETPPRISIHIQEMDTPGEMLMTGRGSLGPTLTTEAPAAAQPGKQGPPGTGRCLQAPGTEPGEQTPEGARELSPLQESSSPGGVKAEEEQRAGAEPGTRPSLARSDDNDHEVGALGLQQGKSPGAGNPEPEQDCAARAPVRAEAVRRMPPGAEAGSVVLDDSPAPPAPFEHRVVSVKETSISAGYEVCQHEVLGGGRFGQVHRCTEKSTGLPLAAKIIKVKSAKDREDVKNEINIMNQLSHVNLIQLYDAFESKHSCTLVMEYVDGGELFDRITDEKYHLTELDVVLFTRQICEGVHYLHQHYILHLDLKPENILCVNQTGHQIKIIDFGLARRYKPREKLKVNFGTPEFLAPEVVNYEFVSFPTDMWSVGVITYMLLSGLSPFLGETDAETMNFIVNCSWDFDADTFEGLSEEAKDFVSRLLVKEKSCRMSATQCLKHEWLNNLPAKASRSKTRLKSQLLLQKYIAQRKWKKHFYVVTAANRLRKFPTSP

Structure (SMILES) | effect on | technique | concentration | remaining binding [%]
CN(C)c1ncc(F)c(-c2cnn3ncccc23)n1 | binding | – | 1 µM | 77
CNC(=O)[C@@H]1CC[C@@H](n2c(-c3ccc4cnccc4c3)nc3ccc(C(=O)NCc4cccc(C(N)=O)c4)cc32)C1 | binding | competition with immobilised ligand | 1 µM | 100
O=C(c1ccc(Nc2nccc(-c3cc4ccccc4s3)n2)cc1)N1CCC(N2CCCC2)CC1 | binding | competition with immobilised ligand | 1 µM | 2.5
COc1ccc2c(c1)O[C@H](c1ccc(OC)c(OC)c1)C[C@@H]2NC(=O)C1(c2ccc3c(c2)OC(F)(F)O3)CC1 | cell-free assay | competition with immobilised ligand | 1 µM | 95
N[C@H]1CCN(c2nccc(-c3cnn4ncccc34)n2)C1 | binding | – | 1 µM | 88
CCS(=O)(=O)c1cc2cc(C[C@](O)(CC(C)(C)c3ccc(F)cc3C(N)=O)C(F)(F)F)[nH]c2cn1 | cell-free assay | competition with immobilised ligand | 1 µM | 74
CC1CCCN1c1nccc(-c2cnn3ncccc23)n1 (stereo not drawn) | binding | – | 1 µM | 100
C[C@@H]1CN(c2cc(-c3nn(C)c4ccc(OC5(C)CC5)cc34)ncn2)C[C@H](C)O1 | cell-free assay | competition with immobilised ligand | 1 µM | 97
O=C(Nc1c[nH]nc1C(=O)NC1CCNCC1)c1cc(F)cc(F)c1 | binding | competition with immobilised ligand | 1 µM | 90
Nc1c(C(=O)NCc2ccc(C(=O)NCCCC3CCCCC3)cc2)cnn1-c1ccccc1 | cell-free assay | competition with immobilised ligand | 0.1 µM | 100
C[C@H]1CCN(c2nccc(-c3cnn4ncccc34)n2)C1 | binding | – | 1 µM | 98
CS(=O)(=O)NCC[C@H](NC(=O)c1cncc2c1cnn2-c1ccc(F)cc1)c1ccnc(S(C)(=O)=O)c1 | cell-free assay | competition with immobilised ligand | 1 µM | 100
Nc1ncc2c(n1)-c1c([nH]c3ccc(C#CC4CC4)cc13)CCCC2 | binding | competition with immobilised ligand | 1 µM | 91
CC(=O)N1CCC(c2ccc(C(=O)NC3=NCCN3)cc2C(F)(F)F)CC1 | cell-free assay | competition with immobilised ligand | 1 µM | 100
CN(C)c1nccc(-c2cnn3ncccc23)n1 | binding | – | 1 µM | 100
COc1cnc(Nc2cccc(S(N)(=O)=O)c2)nc1N1CCN(c2ccccc2)CC1 | binding | competition with immobilised ligand | 1 µM | 97
C[C@@H](c1ccc(-n2cnc3c(N)ncnc32)cc1)N1CCc2nn(C)c(Cc3ccccc3)c2C1=O | binding | competition with immobilised ligand | 0.1 µM | 100
O=C(c1ccc(Nc2ncc(Cl)c(-c3ccc(Cl)s3)n2)cc1)N1CCC(N2CCCC2)CC1 | binding | competition with immobilised ligand | 1 µM | 6.7
COc1ccnn2ncc(-c3ccnc(N(C)C)n3)c12 | binding | – | 1 µM | 71
Cc1cnc(Nc2ccc(C(=O)N3CCC(N4CCCC4)CC3)cc2)nc1-c1cc2ccccc2s1 | binding | competition with immobilised ligand | 1 µM | 5.1
c1cncc(-c2cccc(Nc3nccc(NC4CCCCC4)n3)c2)c1 | binding | competition with immobilised ligand | 10 µM | 100
